Assay results reported in ChEMBL document CHEMBL1132456 (J Med Chem, 1999).

What was measured:
[1] = The compound was tested for cytotoxicity against Daudi human cell line.; type: cell-based; conditions: Daudi cells, read-out: TC50 (the source's name)
How it was run: (§1)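 Cells seeded in 96-well plates: human PHA-stimulated lymphocytes 20 000, 3T3 10 000, NSO 3 000, Daudi 300 per well. Graded compound concentrations added 12 h after plating; 48 h exposure. MTT (5 mg/mL stock) added for 2 h at 37 °C, then SDS/DMF extraction buffer overnight. OD read at 570 nm, blank subtracted, reported as OD × 1000.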

[2] = test system: Human immunodeficiency virus 3; test: The compound was tested for Anti-viral activity of AZT with compound in C8166 cells infected with HIV-IIIB; type: functional, organism-based; conditions: Human immunodeficiency virus 1, IIIB
How it was run: (§2)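 C8166 cells at 90 × 10³ cells/mL exposed to 100 TCID₅₀ HIV with or without drug (alone, or together with AZT) for 2 h at 37 °C, 5% CO₂. Cells then washed and replated at 35 × 10³ cells/200 μL and cultured 5 days with the same drug levels. Protection from cytopathic effect read by MTT at 490/650 nm; EC₅₀ from median effect equation.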

[3] = test system: CEM-SS; test: The compound was tested for inhibition against HIV-1 from CEM-SS cell lines.; type: functional, cell-based; conditions: Homo sapiens
How it was run: (§3)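 Testing by the NCI AIDS Antiviral Screening Program: protection of HIV-1-infected CEM-SS T4 lymphocytes from cell death, run alongside an AZT control. EC₅₀ is the concentration giving 50% survival of infected cells relative to uninfected untreated controls. IC₅₀ is the concentration giving 50% survival of uninfected cells. SI = IC₅₀/EC₅₀.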

[4] = biological target: Human immunodeficiency virus type 1 reverse transcriptase (Human immunodeficiency virus 1, UniProt Q72547, V106A); test: In vitro inhibitory activity against HIV-1 mutant Reverse transcriptase containing the single amino acid substitution V106A
How it was run: (§4)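 Template poly(rA):oligo(dT) (0.3 μM 3'-OH ends) with 10 μM [3H]dTTP, incubated at 37 °C. Acid-precipitable counts taken on filters. Inhibitor spanned 0.2–5 Ki. Ki came from Lineweaver–Burk and Dixon plots, triplicate runs.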

[5] = […] index values calculated at 50% viral activity using mutually exclusive forms of equation.
How it was run: (§5)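 Chou–Talalay multiple drug effect analysis of compound combined with AZT in acutely HIV-infected C8166 cells. Combination index computed at 50% effect under the mutually exclusive or mutually nonexclusive assumption.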

[6] = biological target: Human immunodeficiency virus type 1 reverse transcriptase (Human immunodeficiency virus 1, UniProt Q72547); test: In vitro inhibitory activity against HIV-1 wild type reverse transcriptase (RT)
[7] = test system: Human immunodeficiency virus 3; test: The compound was tested in presence of AZT for Anti-viral activity of compound in C8166 cells infected with HIV-IIIB; type: functional, organism-based; conditions: Human immunodeficiency virus 1, IIIB; how it was run: as §2
[8] = biological target: Human immunodeficiency virus type 1 reverse transcriptase (Human immunodeficiency virus 1, UniProt Q72547, Y181I); test: In vitro inhibitory activity against HIV-1 mutant Reverse transcriptase containing the single amino acid substitution Y181I; how it was run: as §4
[9] = biological target: Human immunodeficiency virus type 1 reverse transcriptase (Human immunodeficiency virus 1, UniProt Q72547, L100I); test: In vitro inhibitory activity against HIV-1 mutant Reverse transcriptase containing the single amino acid substitution L100I; how it was run: as §4
[10] = The compound was tested for cytotoxicity against NSO murine cell line.; type: cell-based; conditions: mouse, NSO cells; read-out: TC50 (the source's name); how it was run: as §1
[11] = […] index values calculated at 50% viral activity using mutually nonexclusive forms of equation.; how it was run: as §5
[12] = test system: C8166; test: The compound was tested for inhibition against HIV-III B from C8 166 cell lines.; type: functional, cell-based; conditions: Homo sapiens
How it was run: (§6)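 C8166 cells at 90 × 10³ cells/mL infected with 100 TCID₅₀ HIV with or without compound for 2 h at 37 °C. Cells washed, replated at 35 × 10³ cells/200 μL, and kept 5 days with drug. Cytopathic protection and toxicity both read by MTT (OD 490/650 nm). EC₅₀ and IC₅₀ from median effect equation; SI = IC₅₀/EC₅₀.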

[13] = test system: Human immunodeficiency virus 3; test: The compound was tested for Anti-viral activity of compound alone in C8166 cells infected with HIV-IIIB; type: functional, organism-based; conditions: Human immunodeficiency virus 1, IIIB; how it was run: as §2
[14] = biological target: Human immunodeficiency virus type 1 reverse transcriptase (Human immunodeficiency virus 1, UniProt Q72547, K103N); test: In vitro inhibitory activity against HIV-1 mutant Reverse transcriptase containing the single amino acid substitution K103N; how it was run: as §4
[15] = The compound was tested for cytotoxicity against Human Lymphocytes; conditions: read-out: TC50 (the source's name); how it was run: as §1
[16] = The compound was tested for cytotoxicity against 3T3 fibroblast murine cell line.; type: cell-based; conditions: mouse, NIH3T3 fibroblast cells; read-out: TC50 (the source's name); how it was run: as §1
[17] = biological target: Human immunodeficiency virus type 1 reverse transcriptase (Human immunodeficiency virus 1, UniProt Q72547, Y188L); test: In vitro inhibitory activity against HIV-1 mutant Reverse transcriptase containing the single amino acid substitution Y188L; how it was run: as §4
[18] = test system: Human immunodeficiency virus 1; test: (§7) The compound was tested for inhibition against HIV-1 from CEM-SS cell lines; type: functional, organism-based; conditions: Human immunodeficiency virus 1, CEM-SS; how it was run: as §3
[19] = test system: Human immunodeficiency virus 3; test: (§8) The compound was tested for inhibition against HIV-III B from C8 166 cell lines; type: functional, organism-based; conditions: Human immunodeficiency virus 1, IIIB, C8166; how it was run: as §6
[20] = test system: C8166; test: as §8; type: functional, cell-based; conditions: Homo sapiens; how it was run: as §6
[21] = test system: CEM-SS; test: as §7; type: functional, cell-based; conditions: Homo sapiens; how it was run: as §3
[22] = test system: Human immunodeficiency virus 3; test: The compound was tested in presence of AZT for Anti-viral of compound in C8166 cells infected with HIV-IIIB; type: functional, organism-based; conditions: Human immunodeficiency virus 1, IIIB; how it was run: as §2
[23] = The compound was tested for cytotoxicity against NSO murine cell lines.; type: cell-based; conditions: mouse, NSO cells; read-out: TC50 (the source's name); how it was run: as §1

Row | SMILES | CC50 [1] [µM] | EC50 [3] [µM] | IC50 [3] [µM] | Ki [4] [µM] | Ki [6] [µM] | Ki [8] [µM] | Ki [9] [µM] | CC50 [10] [µM] | EC50 [12] [µM] | IC50 [12] [µM] | Ki [14] [µM] | CC50 [15] [µM] | CC50 [16] [µM] | Ki [17] [µM] | IC50 [19] [µM] | other results
1 | CCC1(c2ccccc2)Oc2cccnc2-n2cccc2C1=O (stereo not given) | 13 | 0.069 | 3.9 | 0.07 | 0.022 | 4 | 0.04 | 14 | 0.054 | 6 | 0.3 | 13 | 10 | 1.5 | – | EC50 [2]: 0.00317 µM; CI [5]: 0.302; EC50 [7]: 0.017 µM; CI [11]: 0.303; EC50 [13]: 0.054 µM
2 | CCC1(c2cccc(OC)c2)Oc2ccccc2-n2cccc2C1=O (stereo not given) | 280 | – | – | 0.01 | 0.06 | > 10 | 0.011 | 230 | – | – | 0.022 | 200 | 210 | > 10 | 7 | EC50 [18]: 0.04 µM; IC50 [18]: 0.2 µM
3 | CCC1(c2cccc(F)c2)Oc2ccccc2-n2cccc2C1=O (stereo not given) | 720 | – | – | 0.4 | 0.1 | 4 | 0.16 | 720 | – | – | 0.07 | 720 | 710 | 1.5 | – | EC50 [20]: 1.1 µM; IC50 [20]: 13.8 µM; EC50 [21]: 0.072 µM; IC50 [21]: 2 µM
4 | CCC1(c2cccs2)Oc2cccnc2-n2cccc2C1=O (stereo not given) | 29 | 0.15 | > 2 | 0.09 | 0.093 | 0.43 | 0.09 | 26 | – | 20.5 | 0.045 | 30 | 35 | 0.475 | – | –
5 | CCC1(c2cccc(C)c2)Oc2cccnc2-n2cccc2C1=O (stereo not given) | 380 | 0.027 | > 2 | 0.4 | 0.021 | 1.2 | 0.044 | 410 | 0.27 | 7.2 | 0.03 | 400 | 400 | 1.5 | – | –
6 | CCC1(c2cccs2)Oc2ccccc2-n2cccc2C1=O (stereo not given) | – | 0.115 | 11 | 0.11 | 0.03 | 0.97 | 0.07 | – | – | – | 0.4 | – | – | 0.3 | – | –
7 | CCC1(c2cccc(C)c2)Oc2ccccc2-n2cccc2C1=O (stereo not given) | > 1000 | – | – | 0.25 | 0.07 | 4 | 0.1 | > 1000 | – | – | 1.1 | > 1000 | > 1000 | 1.9 | 52 | EC50 [18]: 0.35 µM; IC50 [18]: 119 µM; EC50 [2]: 0.00325 µM; CI [5]: 0.04; EC50 [22]: 0.011 µM; CI [11]: 0.04; EC50 [13]: 0.425 µM
8 | CCC1(c2ccc(C)cc2)Oc2ccccc2-n2cccc2C1=O (stereo not given) | – | – | – | – | 0.97 | – | – | – | – | – | – | – | – | – | – | –
9 | CCC1(c2ccccc2)Oc2ccccc2-n2cccc2C1=O (stereo not given) | 26 | 0.47 | – | 3.9 | 0.19 | > 10 | 0.75 | – | 0.8 | 10 | 7.7 | 32 | 33 | > 10 | – | CC50 [23]: 24 µM
10 | CCC1(c2cc(F)cc(F)c2)Oc2ccccc2-n2cccc2C1=O (stereo not given) | – | – | – | 3 | 1.5 | 6.8 | 1.7 | – | – | – | 2.7 | – | – | > 10 | 17.1 | –
